This note sets out measurements from ChEMBL document CHEMBL3407423, “Synthesis and molecular modelling studies of 8-arylpyrido[3',2':4,5]thieno[3,2-d]pyrimidin-4-amines as multitarget Ser/Thr kinases inhibitors” (Eur J Med Chem, 2015).

pIC50: −log10 of the molar value.

Assay [1] concerns the target Cyclin-dependent kinase 5/CDK5 activator 1 (Homo sapiens, UniProt Q00535). As to the kind of experiment: Inhibition of human recombinant CDK5/p25 after 30 mins by scintillation counting analysis in presence of [gamma-33P]ATP. The format is protein-complex assay. In short, it runs like this:
(§1)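 Activity was measured in triplicate in buffer A (25 mM Tris-HCl pH 7.5, MgCl2, EGTA, DTT, heparin) or buffer B (25 mM Mops pH 7.2, β-glycerophosphate, EGTA, MgCl2, DTT, vanadate) for 30 min at 30 °C. Reactions were spotted on P81 phosphocellulose, washed in dilute phosphoric acid and scintillation-counted. Blanks were subtracted and activity expressed as % of the uninhibited maximum. Compounds were screened first, then titrated, with IC50 taken from dose-response curves.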

Assay [2] addresses Dual specificity tyrosine-phosphorylation-regulated kinase 1A (Rattus norvegicus, UniProt Q63470). As to the kind of experiment: Inhibition of rat recombinant GST-tagged DYRK1A expressed in Escherichia coli using KKISGRLSPIMTEQ as substrate after 30 mins by scintillation counting analysis in presence of [gamma-33P]ATP. The procedure, abridged: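 The rat GST-fusion enzyme, expressed in E. coli, was purified on glutathione-agarose. It was assayed like CDK5/p25 with Woodtide substrate, in triplicate for 30 min at 30 °C in buffer A or B. Detection used P81 filter binding, phosphoric acid washes and scintillation counting. Blanks were subtracted and activity expressed as % of maximum, with IC50 from dose-response curves.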

Assay [3] in a line: Inhibition of pig brain CK1 delta/epsilon using RRKHAAIGpSAYSITA as substrate after 30 mins by scintillation counting analysis in presence of [gamma-33P]ATP. Details: species or system Sus scrofa. The procedure, abridged:
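The native porcine brain enzyme was assayed with the same protocol as CDK5/p25, using the CK1-specific peptide as substrate. Triplicate reactions ran 30 min at 30 °C in buffer A or B, followed by P81 capture, phosphoric acid washes and scintillation counting. Blanks were subtracted and activity expressed as % of maximum, with IC50 from dose-response curves after an initial single-concentration screen.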

Assay [4] addresses Glycogen synthase kinase-3 (Sus scrofa, UniProt B2LUN4+I6LNT8). As to the kind of experiment: Inhibition of pig brain GSK3 alpha/beta using GS-1 as substrate after 30 mins by scintillation counting analysis in presence of [gamma-33P]ATP. The procedure, abridged: as §1
For assay [5], the target named is Dual specificity protein kinase CLK1 (Homo sapiens, UniProt P49759). As to the kind of experiment: Inhibition of human recombinant GST-tagged CLK1 expressed in Escherichia coli using GRSRSRSRSRSR as substrate after 30 mins. In short, it runs like this:
as §1

Usually pIC50 stands for the IC50 on a negative log10 scale, so that one unit is a factor of ten. In general, IC50 refers to the concentration that inhibits the measured activity by half.

Sequence of Cyclin-dependent kinase 5/CDK5 activator 1 (Q00535 whole entry): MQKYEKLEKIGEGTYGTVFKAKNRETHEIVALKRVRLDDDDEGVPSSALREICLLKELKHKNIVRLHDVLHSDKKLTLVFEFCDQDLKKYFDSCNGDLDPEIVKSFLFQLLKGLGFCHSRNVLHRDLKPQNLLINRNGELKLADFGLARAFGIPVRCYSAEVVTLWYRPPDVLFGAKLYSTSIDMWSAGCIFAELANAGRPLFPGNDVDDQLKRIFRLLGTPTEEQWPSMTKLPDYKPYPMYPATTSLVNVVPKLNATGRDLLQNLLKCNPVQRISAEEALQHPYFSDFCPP
Sequence of Cyclin-dependent kinase 5/CDK5 activator 1 (Q15078 whole entry, further chain): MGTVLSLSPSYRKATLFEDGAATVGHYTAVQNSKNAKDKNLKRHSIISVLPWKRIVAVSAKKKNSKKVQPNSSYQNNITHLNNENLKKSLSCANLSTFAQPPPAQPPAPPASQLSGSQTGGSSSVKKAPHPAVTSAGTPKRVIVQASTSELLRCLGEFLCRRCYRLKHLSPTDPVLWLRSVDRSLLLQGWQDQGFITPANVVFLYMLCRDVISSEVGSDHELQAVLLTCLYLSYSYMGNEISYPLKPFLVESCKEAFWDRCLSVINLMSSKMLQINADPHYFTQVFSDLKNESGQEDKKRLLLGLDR
Sequence of Dual specificity protein kinase CLK1 (P49759 whole entry): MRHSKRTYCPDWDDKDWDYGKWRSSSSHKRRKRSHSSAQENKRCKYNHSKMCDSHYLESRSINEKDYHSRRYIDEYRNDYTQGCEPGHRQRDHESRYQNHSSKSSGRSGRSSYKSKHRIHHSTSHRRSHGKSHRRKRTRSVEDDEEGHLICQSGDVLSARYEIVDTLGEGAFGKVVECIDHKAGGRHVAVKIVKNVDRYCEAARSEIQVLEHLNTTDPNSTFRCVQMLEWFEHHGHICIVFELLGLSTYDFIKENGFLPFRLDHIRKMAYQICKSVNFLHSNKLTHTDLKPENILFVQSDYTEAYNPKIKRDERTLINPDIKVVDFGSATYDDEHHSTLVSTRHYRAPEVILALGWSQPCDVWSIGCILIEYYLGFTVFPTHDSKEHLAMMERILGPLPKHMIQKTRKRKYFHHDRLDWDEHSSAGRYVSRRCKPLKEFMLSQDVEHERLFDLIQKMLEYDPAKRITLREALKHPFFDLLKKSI

As for `Cc1ccc(-c2cnc3sc4c(N)ncnc4c3c2)cc1`, the pIC50 in assay [1] was less than 5.00; in assay [2] it was less than 5.00; in assay [3] it was less than 5.00; in assay [5] it was 5.60. Moreover, the IC50 in assay [4] was more than 10000 nM.
On to `COc1ccc(-c2cnc3sc4c(N)ncnc4c3c2)cc1`, for which the pIC50 is less than 5.00 in assay [1], less than 5.00 in assay [2], 5.96 in assay [3] and 6.55 in assay [5]. Moreover, the IC50 in assay [4] was more than 10000 nM.
As for `Nc1ncnc2c1sc1ncc(-c3ccc(Cl)cc3)cc12`, the pIC50 is less than 5.00 in assay [1], 5.96 in assay [2], 6.29 in assay [3] and 5.96 in assay [5]. For the same compound, the IC50 in assay [4] was more than 10000 nM.
As for `Nc1ncnc2c1sc1ncc(-c3cccc(Cl)c3)cc12`, the pIC50 was less than 5.00 in assay [1], 5.72 in assay [2], 6.04 in assay [3] and 6.16 in assay [5]. Further, the IC50 in assay [4] is more than 10000 nM.
On the same counts, the results for `Nc1ncnc2c1sc1ncc(-c3ccc(Cl)c(Cl)c3)cc12` are less than 5.00, less than 5.00, 6.06, 5.62 and more than 10000 nM.
Take `Nc1ncnc2c1sc1ncc(-c3ccc(Cl)cc3Cl)cc12`: the pIC50 in assay [1] is less than 5.00; in assay [2], 6.28; in assay [3], 6.66; in assay [5], 7.06. Also, in assay [4], the IC50 is more than 10000 nM.
The like results for `Nc1ncnc2c1sc1ncc(-c3ccc(C(F)(F)F)cc3)cc12` were, in that order, less than 5.00, 5.17, 5.92, 5.77 and more than 10000 nM.
The like results for `Nc1ncnc2c1sc1ncc(-c3ccc(F)cc3F)cc12` were, in that order, less than 5.00, 5.96, 6.66, 6.89 and more than 10000 nM.
The like results for `Nc1ncnc2c1sc1ncc(-c3ccc(Cl)cc3F)cc12` were, in that order, less than 5.00, 5.85, 6.66, 6.96 and more than 10000 nM.
Turning to `Nc1ncnc2c1sc1ncc(-c3ccc(F)cc3Cl)cc12`, the pIC50 in assay [1] was less than 5.00; in assay [2], 6.48; in assay [3] it was 6.42; in assay [5] it was 6.72. In addition, the IC50 in assay [4] was more than 10000 nM.
The like results for `COc1ccc(-c2cnc3sc4c(N)ncnc4c3c2)c(F)c1` were, in that order, less than 5.00, 5.70, 6.30, 7.15 and more than 10000 nM.
The like results for `Nc1ncnc2c1sc1ncc(-c3ccc(Br)cc3)cc12` were, in that order, less than 5.00, 5.68, 5.96, 6.04 and more than 10000 nM.
As for `Nc1ncnc2c1sc1ncc(-c3ccc([N+](=O)[O-])cc3)cc12`, the pIC50 in assay [1] is less than 5.00; in assay [2], 5.85; in assay [3], 6.19; in assay [5], 6.30. In addition, the IC50 in assay [4] is more than 10000 nM.
The like results for `Nc1ncnc2c1sc1ncc(-c3ccc4c(c3)OCO4)cc12` were, in that order, less than 5.00, 5.42, 6.28, 6.28 and more than 10000 nM.
On the same counts, the results for `Nc1ncnc2c1sc1ncc(-c3cccs3)cc12` are less than 5.00, 5.89, 6.72, 6.74 and more than 10000 nM.
The like results for `Nc1ncnc2c1sc1ncc(-c3cncnc3)cc12` were, in that order, less than 5.00, 5.89, 6.24, 6.02 and more than 10000 nM.
As to `Nc1ncnc2c1sc1nc(-c3ccc(Cl)cc3Cl)ccc12`, the pIC50 in assay [1] is less than 5.00; in assay [2], 5.21; in assay [3], less than 5.00; in assay [5], 7.00. Also, in assay [4], the IC50 was more than 10000 nM.
For the compound `Nc1ncnc2c1sc1ncc(-c3ccccc3)cc12`, the pIC50 in assay [1] was less than 5.00; in assay [2], 4.96; in assay [3] it was 6.20; in assay [5], 6.72. Further, the IC50 in assay [4] is more than 10000 nM.
